Substitutions are numbered along the chain they refer to. Names may count otherwise.
Tests used:
p300-ZZ = test: 1H,15N HSQC NMR titration, p300-ZZ; assay type: binding, human
In short: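 Human p300 ZZ (aa 1663–1713) carried an N-terminal His-tag and was expressed in BL21(DE3) RIL in M9 with 15NH4Cl and 0.05 mM ZnCl2. Induction was 0.2 mM IPTG, overnight at 18 °C. Protein was Ni-NTA purified and the tag cleaved. 0.1 mM sample in 20 mM Tris-HCl pH 7.0, 100 mM NaCl, 5 mM DTT, 8% D2O. Unlabeled HAT domain (1:2) was added first, then H3 peptide; chemical shift changes were monitored at 298K.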

[1] = test system: BD-RING-PHD (BRP) region of p300; test: 1H,15N HSQC NMR titration, p300 BD-RING-PHD; assay type: binding, human; conditions: 15N-labeled BD-RING-PHD, 298K, pH 7.0
[2] = target: T1, p300 HAT-ZZ domain (aa 1287–1713, Y1467F) (human, UniProt Q09472 1287-1713, Y1467F); test: NMR titration
T1 sequence: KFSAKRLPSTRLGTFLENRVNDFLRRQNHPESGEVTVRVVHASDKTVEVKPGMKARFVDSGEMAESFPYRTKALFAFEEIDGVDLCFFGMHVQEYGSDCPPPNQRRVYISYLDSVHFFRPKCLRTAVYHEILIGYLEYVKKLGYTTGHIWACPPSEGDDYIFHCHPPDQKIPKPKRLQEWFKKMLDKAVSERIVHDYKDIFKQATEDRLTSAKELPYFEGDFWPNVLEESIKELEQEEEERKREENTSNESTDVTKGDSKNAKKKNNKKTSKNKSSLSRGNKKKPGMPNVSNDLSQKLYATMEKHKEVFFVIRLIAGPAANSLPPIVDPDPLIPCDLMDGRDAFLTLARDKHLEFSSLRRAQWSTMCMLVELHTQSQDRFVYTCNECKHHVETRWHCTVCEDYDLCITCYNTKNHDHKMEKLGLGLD

chromatin in H1299 cells = test: Chromatin association of FLAG-p300BRPHZT; assay type: cell-based, human; conditions: H1299 stable cells, ChIP-western and salt fractionation
In short: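 H1299 cells stably expressing FLAG-p300-BRPHZT variants were used. For protein-ChIP, cells were formaldehyde-crosslinked and nuclear lysates sonicated, then pulled down overnight at 4 °C on anti-FLAG M2 agarose. Beads were washed in low-salt, high-salt and LiCl buffers, and bound protein was read by western blot. For salt fractionation, cells were swollen in hypotonic HEPES buffer and nuclei isolated, then nuclei were extracted 30 min at 4 °C in glycerol wash buffer with 75 mM NaCl and the supernatant collected.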

[3] = test system: histone acetylation in H1299 cells; test: Histone acetylation levels in H1299 stable cells; assay type: cell-based, human; conditions: n = 3; for H3K4, H3K9 and H4 acetylation / Increase of H3K18 and H3K27 acetylation: p300-BRPHZT
[4] = test system: chromatin of H1299 cells (FLAG, H3K18ac, H3K27ac); test: ChIP-seq / ChIP-qPCR in H1299 stable cells; assay type: cell-based, human; conditions: for Chromatin binding / H3K18ac and H3K27ac occupancies: ChIP-seq, H1299
In short: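 H1299 cells (RPMI, 10% FBS) were lentivirally transduced with FLAG-p300-BRPHZT (wild type or mutant) and blasticidin-selected for 4–6 days. Cells were crosslinked with 1% formaldehyde for 10 min, quenched with 125 mM glycine, and nuclei were lysed in 1% SDS buffer and sonicated. Chromatin was immunoprecipitated overnight at 4 °C with 2–4 μg antibody, washed in low-salt, high-salt and LiCl buffers, and reverse-crosslinked. DNA went to SYBR qPCR (IgG or H3 normalization, two negative-control loci) or sequencing.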

[5] = target: T2, human p300 ZZ domain (aa 1663–1713) (human, UniProt Q09472 1663-1713); test: crystal structure
T2 sequence: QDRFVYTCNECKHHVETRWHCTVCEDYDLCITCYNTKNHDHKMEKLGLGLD

[6] = target: T2, human p300 ZZ domain (aa 1663–1713); test: NMR titration

For H4_1–9(Ser1): H4_1–9(Ser1) (SGRGKGGKG), the “Binding to p300-ZZ” value (p300-ZZ; authors' conclusion from NMR titration) was “almost negligible binding”.

B1: HAT-ZZ: HAT-ZZ domain (aa 1287–1713, Y1467F) (protein)
chain: T1 sequence
modifications: left off: His-tag, N-terminal, cleaved
For B1, the “Interaction with BD-RING-PHD” value [1] was “weakened”.

B2: p300 BD-RING-PHD region (aa 1047–1278) (domain or fragment)
chain: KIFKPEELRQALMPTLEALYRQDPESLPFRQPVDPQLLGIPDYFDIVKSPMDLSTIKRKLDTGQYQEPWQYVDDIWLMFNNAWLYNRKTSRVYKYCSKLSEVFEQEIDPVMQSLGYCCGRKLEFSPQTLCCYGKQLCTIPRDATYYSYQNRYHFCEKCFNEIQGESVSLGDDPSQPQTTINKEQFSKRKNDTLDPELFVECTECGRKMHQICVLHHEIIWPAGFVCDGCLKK
B2: binds [2].

B3: N1671A: p300 BRPHZT loss-of-function mutation of ZZ (protein)
chain: TQSSPAPGQSKKKIFKPEELRQALMPTLEALYRQDPESLPFRQPVDPQLLGIPDYFDIVKSPMDLSTIKRKLDTGQYQEPWQYVDDIWLMFNNAWLYNRKTSRVYKYCSKLSEVFEQEIDPVMQSLGYCCGRKLEFSPQTLCCYGKQLCTIPRDATYYSYQNRYHFCEKCFNEIQGESVSLGDDPSQPQTTINKEQFSKRKNDTLDPELFVECTECGRKMHQICVLHHEIIWPAGFVCDGCLKKSARTRKENKFSAKRLPSTRLGTFLENRVNDFLRRQNHPESGEVTVRVVHASDKTVEVKPGMKARFVDSGEMAESFPYRTKALFAFEEIDGVDLCFFGMHVQEYGSDCPPPNQRRVYISYLDSVHFFRPKCLRTAVYHEILIGYLEYVKKLGYTTGHIWACPPSEGDDYIFHCHPPDQKIPKPKRLQEWYKKMLDKAVSERIVHDYKDIFKQATEDRLTSAKELPYFEGDFWPNVLEESIKELEQEEEERKREENTSNESTDVTKGDSKNAKKKNNKKTSKNKSSLSRGNKKKPGMPNVSNDLSQKLYATMEKHKEVFFVIRLIAGPAANSLPPIVDPDPLIPCDLMDGRDAFLTLARDKHLEFSSLRRAQWSTMCMLVELHTQSQDRFVYTCAECKHHVETRWHCTVCEDYDLCITCYNTKNHDHKMEKLGLGLDDESNNQQAAATQSPGDSRRLSIQRCIQSLVHACQCRNANCSLPSCQKMKRVVQHTKGCKRKTNGGCPICKQLIALCCYHAKHCQENKCPVPFCLNIKQKLRQQQLQHRLQQAQMLRR
modifications: left off: FLAG, end not stated, kept
For B3, the “Association of p300 BRPHZT with chromatin” value (from here on “Association of p300 BRPHZT”) (chromatin in H1299 cells) was “substantially reduced”, the “H3K4, H3K9 and H4 acetylation” value [3] was “without affecting” and the “Increase of H3K18 and H3K27 acetylation” value [3] was “greatly attenuated”. The Chromatin binding [4] was “incapable of gaining the chromatin binding” and the “H3K18ac and H3K27ac occupancies” value [4] was “no increase”.

B4: WT p300-BRPHZT: p300 BD-RING-PHD-HAT-ZZ-TAZ2 region (BRPHZT, amino acids 1035–1830) (protein)
chain: B3 chain with A637N
modifications: left off: FLAG, end not stated, kept
With B4 the “Global levels of acetylation at all sites tested” value ([3]; whole cell extract) was “increased”, the “H3K18ac and H3K27ac occupancies” value [4] was “evident increase” and the “Number of p300-BRPHZT binding sites (FLAG ChIP-seq)” value ([4]; M2 Flag antibody, H1299, MACS p ≤1e−8) was 679.

B5: N1132A: p300 BRPHZT BD mutation that abrogates acetyllysine binding (protein)
chain: B3 chain with N98A, A637N
modifications: left off: FLAG, end not stated, kept
In the case of B5, the “Association of p300 BRPHZT” value (chromatin in H1299 cells) is reported as “substantially reduced” and the “p300-BRPHZT occupancy and H3K18ac and H3K27ac levels at target gene regions” value ([4]; ChIP-qPCR, H1299, n = 3) is reported as “decrease”.

B6: D1690A (protein)
chain: B3 chain with A637N, D656A
modifications: left off: FLAG, end not stated, kept
With B6 the “Association of p300 BRPHZT” value (chromatin in H1299 cells) was “substantially reduced”, the “H3K4, H3K9 and H4 acetylation” value [3] was “without affecting” and the “Increase of H3K18 and H3K27 acetylation” value [3] was “greatly attenuated”. The Chromatin binding [4] was “incapable of gaining the chromatin binding” and the “H3K18ac and H3K27ac occupancies” value [4] was “no increase”.

ARTKQT [histone H3 tail (residues 1–6)]: binds [5].

In the case of VRTKQT [H3A1V1–6], the “fold reduction in binding against the peptide with Ala1” value [6] is reported as roughly 3 fold.

B7: HAT domain: p300 HAT domain (aa 1287–1663, Y1467F) (protein)
chain: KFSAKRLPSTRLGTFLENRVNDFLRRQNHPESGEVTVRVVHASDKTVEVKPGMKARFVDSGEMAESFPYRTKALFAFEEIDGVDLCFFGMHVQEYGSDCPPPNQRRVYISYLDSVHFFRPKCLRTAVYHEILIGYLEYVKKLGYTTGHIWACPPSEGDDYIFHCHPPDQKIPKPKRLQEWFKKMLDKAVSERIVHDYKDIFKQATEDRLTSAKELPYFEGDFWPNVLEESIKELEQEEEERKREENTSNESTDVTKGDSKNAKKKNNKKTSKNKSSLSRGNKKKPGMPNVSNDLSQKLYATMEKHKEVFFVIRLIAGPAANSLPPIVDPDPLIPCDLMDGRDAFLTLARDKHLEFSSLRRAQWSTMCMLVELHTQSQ
modifications: left off: His-tag, N-terminal, cleaved
In the case of B7, the “Resonance perturbations in p300-ZZ in presence of HAT domain” value (p300-ZZ; HSQC, 298K, pH 7.0, HAT (1:2 molar ratio) added first, then peptide) is reported as “very small changes in ZZ”, the “Interaction between isolated HAT and ZZ domains” value (p300-ZZ; HSQC, p300-ZZ with unlabeled HAT (1:2 molar ratio)) is reported as “interact only weakly” and the “Interaction with BD-RING-PHD” value [1] is reported as “rapid disappearance of resonances”.
